The source of these data is ChEMBL document CHEMBL1149394, “Guiding farnesyltransferase inhibitors from an ECLiPS library to the catalytic zinc” (Bioorg Med Chem Lett, 2006).

The target in series [1] is T1, Protein farnesyltransferase (Homo sapiens, UniProt P49354+P49356). As to the kind of experiment: Inhibitory activity against Ha-Ras processing in COS7 cells. It counts as functional, cell-based, COS-7.
In series [2] the target is T1, Protein farnesyltransferase. Briefly: Inhibitory activity against farnesyltransferase quantified by SPA assay. It counts as protein-complex assay.
For series [3] the target is unchanged. Briefly: Inhibitory activity against Farnesyltransferase quantified by modified SPA assay with improved sensitivity. The series is classed as protein-complex assay. Summed up: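 Scintillation proximity assay, high-sensitivity version. Purified FTase (30 pM final) was pre-incubated with inhibitor or DMSO control (5% v/v final) for 15 min at room temperature. The reaction was started with biotin-CVLS (100 nM final) and run for 60 min at 37 °C. It was quenched with a cold suspension of 250 mM EDTA pH 8.0, 0.5% BSA and SPA beads, then the IC50 was determined.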

For a further series, the system named is Liver microsomes. As to the kind of experiment: Metabolic stability in rat liver microsome. The series is classed as ADME. The essentials:
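Rat liver microsomes (cytochrome P450 content 6.7 µM) incubated 60 min at 37 °C with compound at 10 µM, KPi pH 7.4 and freshly prepared NADPH, in 1.0 ml final. Read-out is percent of compound remaining.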
On the technique in general: Liver microsomes are a subcellular fraction often used to study metabolism.

Series [4] concerns the target Geranylgeranyl transferase type I (Homo sapiens, UniProt P49354+P53609). As to the kind of experiment: Inhibitory activity against Geranylgeranyltransferase 1. The series is classed as protein-complex assay.
The test system of the next series is Mus musculus. Briefly: AUC in mice at 10 mg/kg, po. It counts as ADME, organism-based, Plasma. Also noted: dose 10 mg/kg, route oral. The note with it: in vivo.
Series [5] is described as follows: Cmax in mice at 10 mg/kg, po. The series is classed as ADME, organism-based. Further details: dose 10 mg/kg, route oral. The note with it: mouse, in vivo.
A short description of series [6]: Bioavailability in mice. The note with it: mouse, in vivo. The series is classed as ADME, organism-based.

One may read the IC50 as the concentration that inhibits the measured activity by half. Lower therefore signals higher potency. `CCCCNC(=O)N1CCN(C2c3ccc(Cl)cc3CCc3cc(Br)cnc32)CC1C(=O)NCc1cccnc1` (configuration not stated): the results for the IC50 in series [1] and in series [2] were 45 nM and 9.1 nM, respectively.

On to `CCCCCC(=O)N1CCN(C2c3ccc(Cl)cc3CCc3cc(Br)cnc32)CC1C(=O)NCc1cccnc1` (configuration not stated), for which the IC50 in series [1] stood at 75 nM; in series [2] it was 8 nM.

With `CCCCC(=O)N1CCN(C2c3ccc(Cl)cc3CCc3cc(Br)cnc32)CC1C(=O)Nc1cccnc1` (configuration not stated), the results for the IC50 in series [1] and in series [2] were 100 nM and 18 nM, respectively.

For the compound `CC(C)(C)OC(=O)N1CCN(C2c3ccc(Cl)cc3CCc3cc(Br)cnc32)CC1C(=O)NCc1cccnc1` (configuration not stated), the IC50 in series [1] is more than 200 nM; in series [2], 22 nM.

With `O=C(NCc1cccnc1)C1CN(C2c3ccc(Cl)cc3CCc3cc(Br)cnc32)CCN1C(=O)CCC1CCCCC1` (configuration not stated), the IC50 in series [1] stood at 38 nM; in series [2], 20 nM.

With `CC(C)NC(=O)N1CCN(C2c3ccc(Cl)cc3CCc3cc(Br)cnc32)CC1C(=O)NCc1cccnc1` (configuration not stated), the values for the IC50 in series [1] and in series [2] were 140 nM and 47 nM, respectively.

Consider `COC(=O)CCCCC(=O)N1CCN(C2c3ccc(Cl)cc3CCc3cc(Br)cnc32)CC1C(=O)NCc1cccnc1` (configuration not stated), for which the IC50 in series [1] stood at 62 nM; in series [2], 7.9 nM.

For the compound `O=C(NCCc1c[nH]cn1)C1CN(C2c3ccc(Cl)cc3CCc3cc(Br)cnc32)CCN1C(=O)NC1CCCCC1` (configuration not stated), the IC50 in series [1] is 18 nM; in series [2], 7 nM.

Take `O=C(NCc1cccnc1)C1CN(C2c3ccc(Cl)cc3CCc3cc(Br)cnc32)CCN1C(=O)C1CCCCCC1` (configuration not stated): the IC50 in series [1] was 85 nM; in series [2], 12 nM.

With `CCCCC(=O)N1CCN(C2c3ccc(Cl)cc3CCc3cc(Br)cnc32)CC1C(=O)NCc1ccc[n+]([O-])c1` (configuration not stated), the IC50 in series [1] was more than 200 nM.

On to `O=C(NCCCc1c[nH]cn1)C1CN(C2c3ccc(Cl)cc3CCc3cc(Br)cnc32)CCN1C(=O)NC1CCCCC1` (configuration not stated), for which the IC50 in series [1] was 9.7 nM; in series [2] it was 13 nM.

With `CCCCC(=O)N1CCN(C2c3ccc(Cl)cc3CCc3cc(Br)cnc32)CC1C(=O)Nc1cnccn1` (configuration not stated), the IC50 stood at 570 nM in series [1] and 190 nM in series [2].

In turn, `CCCCC(=O)N1CCN(C2c3ccc(Cl)cc3CCc3cc(Br)cnc32)CC1C(=O)NCCc1c[nH]cn1` (configuration not stated) had an IC50 in series [1] of 60 nM.

In the case of `CCCCC(=O)N1CCN(C2c3ccc(Cl)cc3CCc3cc(Br)cnc32)CC1C(=O)NCc1c[nH]cn1` (configuration not stated), the IC50 in series [1] is 210 nM; in series [2] it was 45 nM.

Turning to `CCCCC(=O)N1CCN(C2c3ccc(Cl)cc3CCc3cc(Br)cnc32)CC1C(=O)NCc1cccnc1` (configuration not stated), the results for the IC50 in series [1] and in series [2] were 64 nM and 5.7 nM, respectively.

`CCCCC(=O)N1CCN(C2c3ccc(Cl)cc3CCc3cc(Br)cnc32)CC1C(=O)Nc1cc(C)no1` (configuration not stated): the IC50 in series [1] is more than 4500 nM; in series [2] it was 560 nM.

Take `O=C(NCc1cccnc1)C1CN(C2c3ccc(Cl)cc3CCc3cc(Br)cnc32)CCN1C(=O)NC1CC1` (configuration not stated): the figures for the IC50 in series [1] and in series [2] were 260 nM and 51 nM, respectively.

In the case of `COCCC(=O)N1CCN(C2c3ccc(Cl)cc3CCc3cc(Br)cnc32)CC1C(=O)NCc1cccnc1` (configuration not stated), the IC50 in series [1] stood at 100 nM; in series [2] it was 20 nM.

For `CC(C)(C)NC(=O)N1CCN(C2c3ccc(Cl)cc3CCc3cc(Br)cnc32)CC1C(=O)NCc1cccnc1` (configuration not stated), the values for the IC50 in series [1] and in series [2] were 54 nM and 15 nM, respectively.

Turning to `O=C(NCc1cccnc1)C1CN(C2c3ccc(Cl)cc3CCc3cc(Br)cnc32)CCN1C(=O)C1CCCC1` (configuration not stated), the IC50 in series [1] was 65 nM; in series [2] it was 17 nM.

As to `Cc1ccc(CNC(=O)C2CN(C3c4ccc(Cl)cc4CCc4cc(Br)cnc43)CCN2C(=O)NC2CCCCC2)cn1` (configuration not stated), the IC50 in series [1] came to 550 nM; in series [2], 61 nM.

As to `CC(C)CC(=O)N1CCN(C2c3ccc(Cl)cc3CCc3cc(Br)cnc32)CC1C(=O)NCc1cccnc1` (configuration not stated), the figures for the IC50 in series [1] and in series [2] were 50 nM and 7.3 nM, respectively.

In the case of `CCCNC(=O)N1CCN(C2c3ccc(Cl)cc3CCc3cc(Br)cnc32)CC1C(=O)NCc1cccnc1` (configuration not stated), the IC50 in series [1] stood at 59 nM; in series [2], 19 nM.

Turning to `CC(C)CNC(=O)N1CCN(C2c3ccc(Cl)cc3CCc3cc(Br)cnc32)CC1C(=O)NCc1cccnc1` (configuration not stated), the IC50 in series [1] was found to be 52 nM; in series [2] it was 8 nM.

Regarding `O=C(Nc1nncs1)C1CN(C2c3ccc(Cl)cc3CCc3cc(Br)cnc32)CCN1C(=O)NC1CCCCC1` (configuration not stated), the IC50 in series [1] is more than 10000 nM; in series [2] it was 490 nM.

With `Cn1cncc1CCNC(=O)C1CN(C2c3ccc(Cl)cc3CCc3cc(Br)cnc32)CCN1C(=O)NC1CCCCC1` (configuration not stated), the IC50 in series [1] came out at 13 nM; in series [2], 7.3 nM.

As for `Cn1cnc(CCNC(=O)C2CN(C3c4ccc(Cl)cc4CCc4cc(Br)cnc43)CCN2C(=O)NC2CCCCC2)c1` (configuration not stated), the IC50 came out at 91 nM in series [1] and 26 nM in series [2].

Take `O=C(NCCCN1CCCC1=O)C1CN(C2c3ccc(Cl)cc3CCc3cc(Br)cnc32)CCN1C(=O)NC1CCCCC1` (configuration not stated): the half-maximal inhibitory concentration (IC50) in series [1] stood at 20 nM; in series [2] it was 14 nM.

On to `O=C(NCc1cccnc1)C1CN(C2c3ccc(Cl)cc3CCc3cc(Br)cnc32)CCN1C(=O)NC1CCCCC1` (configuration not stated), for which the figures for the IC50 in series [1] and in series [2] were 8.6 nM and 5.5 nM, respectively.

As for `O=C(NCc1cccnc1)C1CN(C2c3ccc(Cl)cc3CCc3cc(Br)cnc32)CCN1C(=O)NC1CCCCCC1` (configuration not stated), the values for the IC50 in series [1] and in series [2] were 52 nM and 9.1 nM, respectively.

`O=C(NCc1cccnc1)C1CN(C2c3ccc(Cl)cc3CCc3cc(Br)cnc32)CCN1C(=O)NCC1CCCCC1` (configuration not stated): the figures for the IC50 in series [1] and in series [2] were 53 nM and 10 nM, respectively.

Take `O=C(O)CCCC(=O)N1CCN(C2c3ccc(Cl)cc3CCc3cc(Br)cnc32)CC1C(=O)NCc1cccnc1` (configuration not stated): the IC50 was more than 200 nM in series [1] and 7 nM in series [2].

For `CC(=O)CCCC(=O)N1CCN(C2c3ccc(Cl)cc3CCc3cc(Br)cnc32)CC1C(=O)NCc1cccnc1` (configuration not stated), the IC50 amounted to 54 nM in series [1] and 8.4 nM in series [2].

Take `CN(C)C(=O)CCC(=O)N1CCN(C2c3ccc(Cl)cc3CCc3cc(Br)cnc32)CC1C(=O)NCc1cccnc1` (configuration not stated): the IC50 in series [1] was 11 nM; in series [2] it was 13 nM.

`CCOCC(=O)N1CCN(C2c3ccc(Cl)cc3CCc3cc(Br)cnc32)CC1C(=O)NCc1cccnc1` (configuration not stated): the results for the IC50 in series [1] and in series [2] were 160 nM and 21 nM, respectively.

`Cc1noc(C)c1CNC(=O)C1CN(C2c3ccc(Cl)cc3CCc3cc(Br)cnc32)CCN1C(=O)NC1CCCCC1` (configuration not stated) registered an IC50 in series [2] of 760 nM.

`CCCCC(=O)N1CCN(C2c3ccc(Cl)cc3CCc3cc(Br)cnc32)CC1C(=O)NCc1ncc[nH]1` (configuration not stated): the IC50 in series [1] is more than 200 nM; in series [2] it was 80 nM.

`O=C(NCc1cccnc1)C1CN(C2c3ccc(Cl)cc3CCc3cc(Br)cnc32)CCN1C(=O)NC1CCCC1` (configuration not stated): the results for the IC50 in series [1] and in series [2] were 28 nM and 14 nM, respectively.

As for `CC(=O)CCCCC(=O)N1CCN(C2c3ccc(Cl)cc3CCc3cc(Br)cnc32)CC1C(=O)NCc1cccnc1` (configuration not stated), the IC50 in series [1] was found to be 49 nM; in series [2], 8 nM.

For `CC(C)(C)CC(=O)N1CCN(C2c3ccc(Cl)cc3CCc3cc(Br)cnc32)CC1C(=O)NCc1cccnc1` (configuration not stated), the 50% inhibitory concentration (IC50) was 120 nM in series [1] and 12 nM in series [2].

For the compound `CC(=O)CCC(=O)N1CCN(C2c3ccc(Cl)cc3CCc3cc(Br)cnc32)CC1C(=O)NCc1cccnc1` (configuration not stated), the figures for the IC50 in series [1] and in series [2] were 47 nM and 11 nM, respectively.

As for `O=C(NCCCn1ccnc1)C1CN(C2c3ccc(Cl)cc3CCc3cc(Br)cnc32)CCN1C(=O)NC1CCCCC1` (stereo in doubt; 41), the values for the 50% inhibitory concentration (IC50) in series [1] and in series [2] were 4.2 nM and 4.5 nM, respectively.

For `O=C(NCCCn1ccnc1)C1CN(C2c3ccc(Cl)cc3CCc3cc(Br)cnc32)CCN1C(=O)NC1CCCCC1` (stereo in doubt; 41a), the IC50 in series [3] was 0.1 nM; in series [1] it was 1.2 nM; in series [4], 22000 nM; in series [2], 2 nM. The compound further returned a Stability with Liver microsomes of more than 95%.

As usually defined, the AUC is concentration integrated over time. Read a low AUC as low exposure. By Cmax is commonly meant the peak of the concentration-time curve. By bioavailability is commonly meant the share of a dose that reaches the circulation, judged against a reference dose that is usually intravenous. Low readings indicate poor availability, high ones good availability. On to `O=C(NCCCn1ccnc1)C1CN(C2c3ccc(Cl)cc3CCc3cc(Br)cnc32)CCN1C(=O)NC1CCCCC1` (stereo in doubt; 41b), for which the IC50 in series [1] was 0.56 nM; in series [4], more than 10000 nM; in series [2], 1.5 nM. This compound also returned an AUC in the series on Mus musculus of 1660 ng·h/mL. In addition, the Cmax in series [5] came to 2550 nM. Moreover, in series [6], the bioavailability worked out at 10.6%.
